In ChEMBL document CHEMBL1123610, “Synthesis and antineoplastic activity of 1a-formyl and 1a-thioformyl derivatives of mitomycin C and 2-methylaziridine” (1987) one finds MED, T/C and minimal effective dose data, which are given here for eleven compounds.

One test relates to B16. Briefly: In vivo antineoplastic activity against B16 melanoma screen inoculated intraperitoneally expressed as minimum effective dose. Format: functional, Mus musculus.
Details: not given
`CO[C@@]12[C@H](COC(N)=O)C3=C(C(=O)C(C)=C(N)C3=O)N1C[C@H]1[C@H]2N1C(=O)Oc1ccccc1` displayed an MED of 3.2.

Another test has as its system B16. Kind of test: In vivo antineoplastic activity against B16 melanoma screen inoculated subcutaneously. Value in parenthesis indicates the optimal dosage.
Details: not given
The T/C is the ratio of treated to control. For the compound `COC(=O)N1[C@H]2CN3C4=C(C(=O)C(N)=C(C)C4=O)[C@@H](COC(N)=O)[C@@]3(OC)[C@@H]21`, the T/C came to 165%.

As for `CO[C@@]12[C@H](COC(N)=O)C3=C(C(=O)C(C)=C(N)C3=O)N1C[C@H]1[C@H]2N1C(=O)Sc1ccccc1`, the T/C was 156%.

The next test concerns P388. Briefly: In vivo antineoplastic activity of mitomycin C sample run concurrently against P388 leukemia screen (optimal dosage). In kind it is functional, Mus musculus.
Details: not given
Put shortly: (§1)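 Murine P388 lymphocytic leukemia screen, with tumor implanted ip and drug given ip. Response is %T/C = (median survival of treated / median survival of control) × 100, reported at the optimal dose per dose in mg/kg. Mitomycin C was run concurrently. MED is the lowest mg/kg per dose that reaches the criterion %T/C.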
Consider `COC(=O)N1[C@H]2CN3C4=C(C(=O)C(N)=C(C)C4=O)[C@@H](COC(N)=O)[C@@]3(OC)[C@@H]21`, for which the T/C is 275%.

Regarding `CO[C@@]12[C@H](COC(N)=O)C3=C(C(=O)C(C)=C(N)C3=O)N1C[C@H]1[C@H]2N1C(=O)Sc1ccccc1`, the T/C stood at 275%.

Take `CO[C@@]12[C@H](COC(N)=O)C3=C(C(=O)C(C)=C(N)C3=O)N1C[C@H]1[C@H]2N1C(=O)Nc1ccccc1`: the T/C worked out at 142%.

In turn, `CNC(=S)N1[C@H]2CN3C4=C(C(=O)C(N)=C(C)C4=O)[C@@H](COC(N)=O)[C@@]3(OC)[C@@H]21` registered a T/C of 152%.

In the case of `CO[C@@]12[C@H](COC(N)=O)C3=C(C(=O)C(C)=C(N)C3=O)N1C[C@H]1[C@H]2N1C(=S)Sc1ccccc1`, the T/C was determined as 172%.

As to `CNC(=O)N1[C@H]2CN3C4=C(C(=O)C(N)=C(C)C4=O)[C@@H](COC(N)=O)[C@@]3(OC)[C@@H]21`, the T/C is 142%.

`CO[C@@]12[C@H](COC(N)=O)C3=C(C(=O)C(C)=C(N)C3=O)N1C[C@H]1[C@H]2N1C(=S)Oc1ccccc1` yielded a T/C of 152%.

`CO[C@@]12[C@H](COC(N)=O)C3=C(C(=O)C(C)=C(N)C3=O)N1C[C@H]1[C@H]2N1C(=O)SC` registered a T/C of 142%.

In turn, `CO[C@@]12[C@H](COC(N)=O)C3=C(C(=O)C(C)=C(N)C3=O)N1C[C@H]1[C@H]2N1/C(S)=N\c1ccccc1` registered a T/C of 200%.

Take `CO[C@@]12[C@H](COC(N)=O)C3=C(C(=O)C(C)=C(N)C3=O)N1C[C@H]1[C@H]2N1C(=O)Oc1ccccc1`: the T/C is given as 275%.

In turn, `CO[C@@]12[C@H](COC(N)=O)C3=C(C(=O)C(C)=C(N)C3=O)N1C[C@H]1[C@H]2N1C(=S)SC` returned a T/C of over 333%.

Another test relates to B16. Briefly: In vivo antineoplastic activity of mitomycin C sample run concurrently against B16 melanoma screen (optimal dosage). Format: functional, Mus musculus.
Details: not given
Put shortly: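 Murine B16 melanoma test, with tumor implanted sc and treatment given iv. Activity is %T/C = (median survival of treated / median survival of untreated control) × 100, reported at the optimal dose in mg/kg per dose. A mitomycin C sample was run alongside. MED is the minimum mg/kg per dose meeting the activity criterion for %T/C.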
`COC(=O)N1[C@H]2CN3C4=C(C(=O)C(N)=C(C)C4=O)[C@@H](COC(N)=O)[C@@]3(OC)[C@@H]21` displayed a T/C of 147%.

With `CO[C@@]12[C@H](COC(N)=O)C3=C(C(=O)C(C)=C(N)C3=O)N1C[C@H]1[C@H]2N1C(=O)Sc1ccccc1`, the T/C came out at 147%.

`CO[C@@]12[C@H](COC(N)=O)C3=C(C(=O)C(C)=C(N)C3=O)N1C[C@H]1[C@H]2N1C(=O)Oc1ccccc1` had a T/C of 147%.

Another test relates to P388. Briefly: In vivo antineoplastic activity against P388 leukemia. In kind it is functional, Mus musculus.
Details: not given
Put shortly: as §1
`COC(=O)N1[C@H]2CN3C4=C(C(=O)C(N)=C(C)C4=O)[C@@H](COC(N)=O)[C@@]3(OC)[C@@H]21` yielded a T/C of 194%.

The compound `CO[C@@]12[C@H](COC(N)=O)C3=C(C(=O)C(C)=C(N)C3=O)N1C[C@H]1[C@H]2N1C(=O)Sc1ccccc1` had a T/C of 200%.

Take `CO[C@@]12[C@H](COC(N)=O)C3=C(C(=O)C(C)=C(N)C3=O)N1C[C@H]1[C@H]2N1C(=O)Nc1ccccc1`: the T/C amounted to 116%.

The compound `CNC(=S)N1[C@H]2CN3C4=C(C(=O)C(N)=C(C)C4=O)[C@@H](COC(N)=O)[C@@]3(OC)[C@@H]21` displayed a T/C of 95%.

Regarding `CO[C@@]12[C@H](COC(N)=O)C3=C(C(=O)C(C)=C(N)C3=O)N1C[C@H]1[C@H]2N1C(=S)Sc1ccccc1`, the T/C stood at 167%.

Compound `CNC(=O)N1[C@H]2CN3C4=C(C(=O)C(N)=C(C)C4=O)[C@@H](COC(N)=O)[C@@]3(OC)[C@@H]21` yielded a T/C of 121%.

`CO[C@@]12[C@H](COC(N)=O)C3=C(C(=O)C(C)=C(N)C3=O)N1C[C@H]1[C@H]2N1C(=S)Oc1ccccc1` had a T/C of 162%.

Compound `CO[C@@]12[C@H](COC(N)=O)C3=C(C(=O)C(C)=C(N)C3=O)N1C[C@H]1[C@H]2N1C(=O)SC` showed a T/C of 132%.

`CO[C@@]12[C@H](COC(N)=O)C3=C(C(=O)C(C)=C(N)C3=O)N1C[C@H]1[C@H]2N1/C(S)=N\c1ccccc1` displayed a T/C of 127%.

The compound `CO[C@@]12[C@H](COC(N)=O)C3=C(C(=O)C(C)=C(N)C3=O)N1C[C@H]1[C@H]2N1C(=O)Oc1ccccc1` registered a T/C of 194%.

With `CO[C@@]12[C@H](COC(N)=O)C3=C(C(=O)C(C)=C(N)C3=O)N1C[C@H]1[C@H]2N1C(=S)SC`, the T/C stood at 122%.

The next test concerns P388. Briefly: In vivo antineoplastic activity against P388 leukemia screen inoculated intraperitoneally expressed as minimum effective dose. In kind it is functional. As to conditions: Mus musculus, P388, ip; read-out: MED. In outline: as §1
`COC(=O)N1[C@H]2CN3C4=C(C(=O)C(N)=C(C)C4=O)[C@@H](COC(N)=O)[C@@]3(OC)[C@@H]21`: the minimal effective dose was found to be 3.2 mg/kg.

As for `CO[C@@]12[C@H](COC(N)=O)C3=C(C(=O)C(C)=C(N)C3=O)N1C[C@H]1[C@H]2N1C(=O)Sc1ccccc1`, the minimal effective dose was found to be 1.6 mg/kg.

Regarding `CO[C@@]12[C@H](COC(N)=O)C3=C(C(=O)C(C)=C(N)C3=O)N1C[C@H]1[C@H]2N1C(=S)Sc1ccccc1`, the minimal effective dose stood at 12.8 mg/kg.

`CO[C@@]12[C@H](COC(N)=O)C3=C(C(=O)C(C)=C(N)C3=O)N1C[C@H]1[C@H]2N1C(=S)Oc1ccccc1`: the minimal effective dose amounted to 51.2 mg/kg.

On to `CO[C@@]12[C@H](COC(N)=O)C3=C(C(=O)C(C)=C(N)C3=O)N1C[C@H]1[C@H]2N1C(=O)SC`, for which the minimal effective dose is 12.8 mg/kg.

As for `CO[C@@]12[C@H](COC(N)=O)C3=C(C(=O)C(C)=C(N)C3=O)N1C[C@H]1[C@H]2N1/C(S)=N\c1ccccc1`, the minimal effective dose worked out at 2.56 mg/kg.

`CO[C@@]12[C@H](COC(N)=O)C3=C(C(=O)C(C)=C(N)C3=O)N1C[C@H]1[C@H]2N1C(=O)Oc1ccccc1`: the minimal effective dose stood at 1.6 mg/kg.

A further test concerns B16. Kind of test: In vivo antineoplastic activity against B16 melanoma screen inoculated subcutaneously expressed as minimum effective dose.
Details: not given
`COC(=O)N1[C@H]2CN3C4=C(C(=O)C(N)=C(C)C4=O)[C@@H](COC(N)=O)[C@@]3(OC)[C@@H]21` returned an MED of 6.4.

`CO[C@@]12[C@H](COC(N)=O)C3=C(C(=O)C(C)=C(N)C3=O)N1C[C@H]1[C@H]2N1C(=O)Sc1ccccc1` came in with an MED of 1.6.

In the next test the test system is B16. Kind of test: In vivo antineoplastic activity against B16 melanoma screen inoculated intraperitoneally. Value in parenthesis indicates the optimal dosage.
Details: not given
Format: functional, Mus musculus.
As to `CO[C@@]12[C@H](COC(N)=O)C3=C(C(=O)C(C)=C(N)C3=O)N1C[C@H]1[C@H]2N1C(=O)Oc1ccccc1`, the T/C stood at 165%.
